Test results as given in ChEMBL document CHEMBL1136453, “New classes of antibacterial oxazolidinones with C-5, methylene O-linked heterocyclic side chains” (2003).
Converted amounts (≈) assume the structure as drawn.

Key:
[1] = system: Staphylococcus aureus; experiment: In vitro minimum inhibitory concentration against Staphylococcus aureus MRQR; type: functional
[2] = system: Mus musculus; experiment: In vivo antibacterial activity against Staphylococcus aureus after intravenous administration (10 mg/kg) in mice using (MTT) mouse thigh test
[3] = system: Mus musculus; experiment: In vivo antibacterial activity against Staphylococcus aureus after intravenous administration (5 mg/kg) in mice using (MTT) mouse thigh test
[4] = system: Streptococcus pyogenes; experiment: In vitro minimum inhibitory concentration against Streptococcus pyogenes penicillin sensitive; type: functional
In short: (§1)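 Agar dilution per NCCLS protocol with doubling dilutions from 128 to 0.008 mg/L, incubated at 37 °C. Strains came from an in-house culture collection. MIC reported in mg/L.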

[5] = system: Staphylococcus aureus; experiment: In vitro minimum inhibitory concentration against coagulase negative Staphylococcus aureus methicillin resistant (CNSMR); type: functional
[6] = system: Staphylococcus aureus; experiment: In vitro minimum inhibitory concentration against Staphylococcus aureus Oxford; type: functional; conditions: Staphylococcus aureus; read-out: MIC
[7] = system: Staphylococcus aureus; experiment: In vivo antibacterial activity against Staphylococcus aureus after intravenous administration (10 mg/kg) in mice using (MTT) mouse thigh test
[8] = In vivo antibacterial activity against Staphylococcus aureus after intravenous administration (5 mg/kg) in mice using (MTT) mouse thigh test
[9] = system: Enterococcus faecalis; experiment: In vitro minimum inhibitory concentration against Enterococcus faecalis; type: functional; in short: as §1

Work on `CC(=O)NC[C@H]1CN(c2ccc(N3CCOCC3)c(F)c2)C(=O)O1` [LINEZOLID] yielded an MIC [1] of 1 µg/mL (≈ 2.96 µM), an Activity [2] of 1.4 and an Activity [3] of 0.05. It also gave an MIC [4] of 1 µg/mL (≈ 2.96 µM), an MIC [5] of 0.5 µg/mL (≈ 1.48 µM) and an MIC [6] of 0.5 µg/mL (≈ 1.48 µM).
Molecule `O=C([C@@H](O)CO)N1CC=C(c2ccc(N3C[C@H](COc4cnsn4)OC3=O)cc2F)CC1` has an Activity [7] of 1.11, an MIC [1] of 0.13 µg/mL (≈ 0.28 µM) and an MIC [4] of 0.13 µg/mL (≈ 0.28 µM). It also gave an Activity [8] of 0.42, an MIC [9] of 0.25 µg/mL (≈ 0.538 µM) and an MIC [5] of 0.13 µg/mL (≈ 0.28 µM). The MIC [6] was 0.06 µg/mL (≈ 0.129 µM).
In the case of `O=C(CO)N1CC=C(c2c(F)cc(N3C[C@H](COc4cnsn4)OC3=O)cc2F)CC1`, the Activity [7] is reported as 1.72, the MIC [1] is reported as 0.25 µg/mL (≈ 0.553 µM) and the MIC [4] is reported as 0.25 µg/mL (≈ 0.553 µM). It also gave an Activity [8] of 1.05, an MIC [9] of 0.5 µg/mL (≈ 1.11 µM) and an MIC [5] of 0.25 µg/mL (≈ 0.553 µM). The MIC [6] was 0.13 µg/mL (≈ 0.287 µM).
Molecule `Cc1no[n+]([O-])c1OC[C@H]1CN(c2ccc(C3=CCOCC3)c(F)c2)C(=O)O1` has an Activity [7] of 0.2, an MIC [1] of 2 µg/mL (≈ 5.11 µM) and an MIC [4] of 4 µg/mL (≈ 10.2 µM). It also gave an Activity [8] of 0.03, an MIC [9] of 2 µg/mL (≈ 5.11 µM) and an MIC [5] of 2 µg/mL (≈ 5.11 µM). For the same molecule, the MIC [6] was 1 µg/mL (≈ 2.56 µM).
For `CC(=O)NC[C@H]1CN(c2ccc(C3=CCOCC3)c(F)c2)C(=O)O1`, the Activity [7] was 1.34, the MIC [1] was 0.25 µg/mL (≈ 0.748 µM) and the MIC [4] was 0.13 µg/mL (≈ 0.389 µM). It also gave an Activity [8] of 0.6, an MIC [9] of 0.13 µg/mL (≈ 0.389 µM) and an MIC [5] of 0.13 µg/mL (≈ 0.389 µM). It also gave an MIC [6] of 0.13 µg/mL (≈ 0.389 µM).
In the case of `O=C1O[C@@H](COc2ccon2)CN1c1ccc(C2=CCN(C(=S)CO)CC2)c(F)c1`, the Activity [7] is reported as 0.07, the MIC [1] is reported as 0.5 µg/mL (≈ 1.15 µM) and the MIC [4] is reported as 0.25 µg/mL (≈ 0.577 µM). The Activity [8] was -0.01, the MIC [9] was 0.5 µg/mL (≈ 1.15 µM) and the MIC [5] was 0.25 µg/mL (≈ 0.577 µM). It also gave an MIC [6] of 0.25 µg/mL (≈ 0.577 µM).
Work on `O=C(CO)N1CC=C(c2ccc(N3C[C@H](COc4ccon4)OC3=O)cc2F)CC1` yielded an Activity [7] of 1.2, an MIC [1] of 0.5 µg/mL (≈ 1.2 µM) and an MIC [4] of 0.5 µg/mL (≈ 1.2 µM). It also gave an Activity [8] of 0.71, an MIC [9] of 1 µg/mL (≈ 2.4 µM) and an MIC [5] of 0.5 µg/mL (≈ 1.2 µM). The MIC [6] was 0.25 µg/mL (≈ 0.599 µM).
`O=C(C(CO)Cn1cncn1)N1CC=C(c2c(F)cc(N3C[C@H](COc4ccon4)OC3=O)cc2F)CC1` (stereo not given in full) gave an Activity [7] of 0.5, an MIC [1] of 1 µg/mL (≈ 1.89 µM) and an MIC [4] of 1 µg/mL (≈ 1.89 µM). For the same molecule, the Activity [8] was 0.25, the MIC [9] was 2 µg/mL (≈ 3.77 µM) and the MIC [5] was 1 µg/mL (≈ 1.89 µM). For the same molecule, the MIC [6] was 0.5 µg/mL (≈ 0.943 µM).
